Measurements pooled from the literature.
Each line is one published result; the experiments were not run side by side.

SMILES	technique	sample	time	pH	temperature	notes	solubility
O=C(Nc1ccc(OC(F)(F)F)cc1)N[C@H]1CC[C@H](Oc2ccc(C(=O)O)cc2)CC1	–	simulated gastric fluid	30 min	pH 1	37 °C	acidic	0.0005 µg/mL
OCc1ccc(-c2nn(Cc3ccccc3)c3cnccc23)o1	–	aqueous buffer	6 h	pH 7.4	–	–	> 45 µg/mL
Cc1ccc(Nc2ncnc3ccc(-c4cccc(N5CCOCC5)c4)cc23)cc1	–	aqueous buffer	–	pH 7.4	25 °C	–	0.9 µM
OCc1ccc(-c2nn(Cc3ccccc3)c3cccnc23)o1	–	aqueous buffer	6 h	pH 7.4	–	–	> 45 µg/mL
CCOC(=O)C1=C(CN2CCC[C@@H]2C(=O)Nc2ccc(B(O)O)cc2)NC(c2nccs2)=N[C@H]1c1ccc(F)cc1Br	HPLC	aqueous buffer	–	pH 7	–	–	2.57 µg/mL
OCc1ccc(-c2nn(Cc3ccncc3)c3cccnc23)o1	–	aqueous buffer	6 h	pH 7.4	–	–	> 30 µg/mL
c1cc(-c2ccc3ncnc(Nc4ncco4)c3c2)cc(N2CC3CCC(C2)O3)c1	–	aqueous buffer	–	pH 7.4	25 °C	–	0.4 µM
Cc1ccccc1CN1C(=O)C2=C(CCN(Cc3ccccc3)C2)N2CCN=C12	shake flask	aqueous buffer	–	pH 1	–	–	62200 µg/mL
CNS(=O)(=O)c1ccc(Nc2ncc(C(F)(F)F)c([C@H]3CC[C@@](C)(O)CC3)n2)c(C)c1	–	PBS	2 h	pH 7.4	–	–	11 µM
NCc1ccc(-c2nn(Cc3ccncc3)c3ccccc23)o1	–	aqueous buffer	6 h	pH 7.4	–	–	> 30 µg/mL
CN(c1ncco1)c1ncnc2ccc(-c3cccc(N4CCOCC4)c3)cc12	–	aqueous buffer	–	pH 7.4	25 °C	–	802 µM
CNS(=O)(=O)c1ccc(Nc2ncc3cc(Cl)c(=O)n(C4CCCC4)c3n2)c(C)c1	–	FaSSIF	2 h	–	–	–	15 µM
O=C(O)c1cc(-c2ccc(-n3ccnn3)cc2)c2ccc(-c3ccc(C(F)(F)F)cc3)cc2c1	–	aqueous buffer	–	pH 7.4	–	–	9.1 µg/mL
C[C@@H]1COCCN1c1cccc(-c2ccc3ncnc(Nc4ncco4)c3c2)c1	–	aqueous buffer	–	pH 7.4	25 °C	–	23 µM
O=c1c2c([nH]c3cc(Oc4ccc(OC(F)(F)F)cc4)ccc13)CCCC2	absorbance	aqueous buffer	90 min	pH 7.4	–	–	18.5 µM
CCOC(=O)C1=C(CN2CCOCC2)NC(c2nccs2)=NC1c1ccc(F)cc1Br (stereo not drawn)	HPLC	aqueous buffer	–	pH 7	–	–	< 1 µg/mL
Oc1ccc(/C=C/c2cc(O)cc(O)c2)cc1	HPLC	aqueous buffer	24 h	pH 6.8	–	–	79.5 µg/mL
Cc1ccc(Nc2cnnc3ccc(-c4ccc(N5CCCN(C)CC5)cc4)cc23)cn1	–	aqueous buffer	–	pH 7.4	25 °C	–	82 µM
O=C(O)Cc1ccccc1Nc1c(Cl)cccc1Cl	–	FaSSIF	–	–	–	–	324 µM
COc1cnc(Nc2cnnc3ccc(-c4ccc(N5CCN(C)CC5)cc4)cc23)nc1	–	aqueous buffer	–	pH 7.4	25 °C	–	26 µM
Cc1ccc(N(C)c2ccc(NC(=O)CN(C)c3ccccc3N3CCCC3=O)cc2)cc1	–	PBS	–	pH 7.4	–	–	7.2 µM
Cc1nsc(-c2nnc3n2CCN(C(=O)c2ccc(F)cc2)[C@@H]3C)n1	–	aqueous buffer	–	pH 7.4	–	–	350 µg/mL
CN(C)CCOc1ccc2c(=O)c3c([nH]c2c1)CCCC3	absorbance	aqueous buffer	90 min	pH 7.4	–	–	> 500 µM

SMILES	technique	sample	time	pH	temperature	notes	solubility
Cc1ccc(N(c2ccc(NC(=O)CN(C)c3ccccc3N3CCCC3=O)cc2)C(C)C)cc1	–	PBS	–	pH 7.4	–	–	< 2.5 µM
CC(C)(C)OC(=O)N1CCC(Oc2ccc3c(=O)c4c(F)cc(Cl)cc4[nH]c3c2)C1 (stereo not drawn)	absorbance	aqueous buffer	90 min	pH 7.4	–	–	< 3.12 µM
c1cc(-c2ccc3ncnc(NC4CCOCC4)c3c2)cc(N2CCOCC2)c1	–	aqueous buffer	–	pH 7.4	25 °C	–	202 µM
Cc1ccc(N(C)c2ccc(NC(=O)CN(C)c3cc(F)ccc3N3CCCC3=O)cc2)cc1	–	PBS	–	pH 7.4	–	–	6.3 µM
OCc1ccc(-c2nn(Cc3cccnc3)c3ccccc23)o1	–	aqueous buffer	6 h	pH 7.4	–	–	> 45 µg/mL
C[C@H]1CN(c2cccc(-c3ccc4ncnc(Nc5ncco5)c4c3)c2)CCO1	–	aqueous buffer	–	pH 7.4	25 °C	–	6 µM
Cn1cc(-c2ccc3c(Cl)cn(CC(=O)Nc4ccccc4Cl)c3c2)cn1	–	PBS	–	pH 7.4	–	–	< 2.7 µM
c1coc(Nc2ncnc3ccc(-c4cncc(N5CCOCC5)n4)cc23)n1	–	aqueous buffer	–	pH 7.4	25 °C	–	19 µM
O=c1c2ccc(OCc3ccc(OC(F)(F)F)cc3)cc2[nH]c2cc(Cl)cc(F)c12	absorbance	aqueous buffer	90 min	pH 7.4	–	–	< 3.12 µM
CC(=O)N[C@@H](CS)C(=O)O	–	aqueous buffer	–	pH 7.5	–	–	164000 µg/mL
N[C@@H]1COc2ccc(-c3cccc(COc4ccccc4C(Nc4ccc5oc(=O)[nH]c5c4)C(=O)O)c3)cc21 (mixture of isomers)	–	aqueous buffer	–	pH 6.8	–	–	200 µM
O=c1c2c(F)cc(Cl)cc2[nH]c2cccc(Oc3ccc(OC(F)(F)F)cc3)c12	absorbance	aqueous buffer	90 min	pH 7.4	–	–	32.3 µM
Cc1ncsc1-c1ccc(CNC(=O)[C@@H]2C[C@@H](O)CN2C(=O)[C@@H](NC(=O)COCCOCCOCCNC(=O)C[C@@H]2N=C(c3ccc(Cl)cc3)c3c(sc(C)c3C)-n3c(C)nnc32)C(C)(C)C)cc1	HPLC	water	–	pH 6.9	–	–	45 µg/mL
O=C([O-])CN1CCNCCN(CC(=O)[O-])CCNCC1.[Mn+2]	–	water	–	–	–	–	470000 µg/mL
c1ccc(Oc2ccc(Nc3c4c(nc5ccccc35)CCC4)cc2)cc1	nephelometry	aqueous buffer	30 min	pH 6.5	–	–	1.6 to 3.1 µg/mL
CN1CCN(c2cccc(-c3ccc4ncnc(Nc5ccc(Cl)c(C(F)(F)F)c5)c4c3)c2)CC1	–	aqueous buffer	–	pH 7.4	25 °C	–	< 1.4 µM
CNS(=O)(=O)c1ccc(Nc2ncc(C(F)(F)F)c(N3CCC[C@](C)(O)C3)n2)c(C)c1	–	PBS	2 h	pH 7.4	–	–	37 µM
COc1cnccc1Cn1nc(-c2ccc(CO)o2)c2ccccc21	–	aqueous buffer	6 h	pH 7.4	–	–	> 33 µg/mL
Cc1ccc(Oc2ccc(NC(=O)CN(C)c3ccccc3N3CCCC3=O)cc2)cc1	–	PBS	–	pH 7.4	–	–	4.8 µM
O=C1COc2ccc(-c3cccc(Cl)c3)cc2N1Cc1noc(C2CCC2)n1	–	PBS	8 h	pH 7.4	–	–	100 µM
CN(CC(=O)Nc1ccc(N(C)c2ccc(Cl)c(F)c2)cc1)c1ccccc1N1CCCC1=O	–	PBS	–	pH 7.4	–	–	< 2.5 µM
CCOc1ccc(Nc2c3c(nc4ccccc24)CCC3)cc1	nephelometry	aqueous buffer	30 min	pH 6.5	–	–	12.5 to 25 µg/mL
